The target of experiment [1] is Cannabinoid receptor 2 (Mus musculus) (UniProt P47936). Briefly: Agonist activity at CB2R in LPS induced mouse BV2 cells assessed as IL-1beta secretion at 10 uM preincubated for 30 mins followed by LPS stimulation for 4 hrs by ELISA (reference value: 734.3 +/-35.1%). It counts as cell-based. The conditions noted are these: BV-2, filed as agonist, time 270.0 min. The essentials: (§1)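 BV-2 murine microglia grown in high-glucose DMEM with 10% FBS. Treatments in FBS-free medium: test agonist 10 μM for 30 min, then LPS 5 μg/ml for 4 h; SR144528 10 μM given 15 min before agonist. DMSO ≤0.1% final. Medium spun 10 min at 1000×g; IL-1β, IL-6, IL-10 quantified by ELISA; three independent experiments in duplicate.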
Chain of Cannabinoid receptor 2 (Mus musculus) (P47936 whole entry): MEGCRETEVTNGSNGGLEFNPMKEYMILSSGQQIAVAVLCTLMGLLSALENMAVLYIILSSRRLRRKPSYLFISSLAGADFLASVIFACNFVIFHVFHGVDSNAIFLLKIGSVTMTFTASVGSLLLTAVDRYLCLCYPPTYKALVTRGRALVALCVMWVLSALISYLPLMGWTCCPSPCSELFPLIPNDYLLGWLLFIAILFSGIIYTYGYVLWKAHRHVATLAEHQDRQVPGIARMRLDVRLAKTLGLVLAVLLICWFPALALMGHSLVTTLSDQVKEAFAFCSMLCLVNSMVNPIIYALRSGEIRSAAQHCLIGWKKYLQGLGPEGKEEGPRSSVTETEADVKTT
For orientation: In an ELISA, binding on a coated surface is turned into a signal by an enzyme label.

The target is the same in experiment [2]. The experiment can be described thus: Agonist activity at CB2R in LPS induced mouse BV2 cells assessed as IL-6 secretion at 10 uM preincubated for 30 mins followed by LPS stimulation for 4 hrs by ELISA (reference value: 764.7 +/-22.9%). It is filed as cell-based. Particulars: BV-2, filed as agonist, time 270.0 min. In outline: as §1
Experiment [3] shares this target. The experiment can be described thus: Agonist activity at CB2R in LPS induced mouse BV2 cells assessed as reduction in IL-6 secretion at 10 uM preincubated with CB2R antagonist, SR144528 for 15 mins followed by compound additon for 30 mins after LPS stimulation for 4 hrs by ELISA. Particulars: BV-2, time 270.0 min. It counts as cell-based. In outline: as §1
Experiment [4] concerns Mus musculus. Briefly: Antinociceptive activity in orally dosed CD-1 albino mouse model of oxaliplatin-induced neuropathic pain assessed as decrease in pain-related behaviour treated on day 15 post oxaliplatin treatment and measured after 15 to 75 mins post dose by cold plate test. The conditions noted are these: dose 5-50 mg/kg, time 15-75 min. It counts as functional, organism-based. In outline: (§2)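 Male CD-1 mice (22-25 g) given oxaliplatin 2.4 mg/kg i.p. in 5% glucose on days 1-2, 5-9, 12-14; tested day 15. Compound in 1% carboxymethylcellulose orally at 5, 10, 20, 50 mg/kg. Cold plate licking latency at 15, 30, 45, 60, 75 min post dose. Selective CB1R and CB2R antagonists co-tested. 16 mice per treatment across 2 sessions; one-way ANOVA with Bonferroni.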

For experiment [5], the system named is Mus musculus. Briefly: Antinociceptive activity in CD-1 albino mouse model of oxaliplatin-induced neuropathic pain assessed as decrease in pain-related behaviour at 10 mg/kg, po pretreated with CB1R antagonist, SR141716A for 15 mins before compound addition treated on day 15 post oxaliplatin treatment and measured after 15 to 75 mins post dose by cold plate test. It is filed as functional, organism-based. The conditions noted are these: time 15-75 min. In outline:
as §2

Experiment [6] has as its system Mus musculus. Briefly: Antinociceptive activity in CD-1 albino mouse model of oxaliplatin-induced neuropathic pain assessed as decrease in pain-related behaviour at 10 mg/kg, po pretreated with CB2R antagonist, SR144528 for 15 mins before compound addition treated on day 15 post oxaliplatin treatment and measured after 15 to 75 mins post dose by cold plate test. It counts as functional, organism-based. The conditions noted are these: time 15-75 min. The essentials:
as §2

Experiment [7] concerns Mus musculus. Briefly: Antiinflammatory activity in MOG (35 to 55 residues)/pertussis toxin-induced experimental autoimmune encephalomyelitis C57BL/6J mouse model assessed as reduction in clinical scores at 10 mg/kg, ip dosed once daily for 20 days starting from day 10 to 16 post immunization and measured from 2 to 4 days post treatment. It counts as functional. The conditions noted are these: time 2-4 day. The essentials:
(§3)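 Active EAE in mice: 200 µg MOG35-55 in CFA (4 mg/ml M. tuberculosis) s.c. at hips and tail root, plus pertussis toxin 300 ng i.p. after immunization and 48 h later. Daily i.p. dosing (DMSO vehicle) for 20 days from each mouse's onset (day 10–16); onset = day 1. Daily clinical score; multiple t-tests with Holm-Sidak.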

In experiment [8] the test system is Mus musculus. Briefly: In vivo agonist activity at CB1R in C57BL/6J mouse assessed as functional CB1R level in brain at 10 mg/kg, ip after 20 days by [35S]GTPgammaS assay. It is filed as organism-based. Particulars: time 20.0 day. In outline: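 After 20 days of EAE treatment, half-brain membranes (20 µg) pre-incubated 30 min at 37 °C with adenosine deaminase 0.5 units/mL, 30 μM GDP, 0.2 nM [35S]GTPγS at pH 7.4. Stimulated by CP55,940 1 μM, SR141716A 1 μM, both, or vehicle for 1 h at 30 °C; nonspecific with 10 μM GTPγS; expressed as % of vehicle control.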

For experiment [9], the system named is Mus musculus. The experiment can be described thus: Antinociceptive activity in CD-1 albino mouse model of oxaliplatin-induced neuropathic pain assessed as decrease in pain-related behaviour by measuring efficacy onset and time duration at 5 to 50 mg/kg, po treated on day 15 post oxaliplatin treatment and measured after 15 to 75 mins post dose by cold plate test. The conditions noted are these: dose 5-50 mg/kg; time 15-75 min. It is filed as functional. The essentials:
as §2

For experiment [10], the system named is Mus musculus. Briefly: Antiinflammatory activity in MOG (35 to 55 residues)/pertussis toxin-induced experimental autoimmune encephalomyelitis C57BL/6J mouse model assessed as improvement in disease severity at 10 mg/kg, ip dosed once daily for 20 days starting from day 10 to 16 post immunization and measured at day 5 to 9 post treatment. Particulars: time 5-9 day. It is filed as functional, organism-based. The essentials:
as §3

In a further experiment the target is Cannabinoid receptor 1 (Homo sapiens, UniProt P21554). Briefly: Antagonist activity at human CB1R expressed in CHO cell membranes preincubated for 30 mins followed by GTPgammaS addition and measured after 90 mins by [35S]GTPgammaS assay. It counts as functional, Membrane. In outline:
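In-house CHO membranes expressing hCB1 or hCB2 (10 µg) in 50 mM Tris-HCl, 3 mM MgCl2, 0.2 mM EDTA, 100 mM NaCl, 0.5% fatty-acid-free BSA, pH 7.4, with 10 μM GDP and 0.1 nM [35S]GTPγS. Incubated 90 min at 30 °C; antagonist pre-incubated 30 min. Nonspecific binding with 10 μM GTPγS; bound label by filtration and counting; ≥3 experiments in triplicate.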
For orientation: Binding of GTPγS marks nucleotide exchange on a G protein.

Experiment [11] has as its target T1, Cannabinoid receptor 2 (Homo sapiens, UniProt P34972). Briefly: Competitive antagonist activity at human CB2R expressed in CHO cell membranes assessed as N-cycloheptyl-1,2-dihydro-5-bromo-1-(4-fluoro benzyl)-6-methyl-2-oxo-pyridine-3-carboxamide Emax at 1000 nM preincubated with compound for 30 mins followed by GTPgammaS addition and measured after 90 mins by [35S]GTPgammaS assay (reference value: 210%). Particulars: Membrane, filed as antagonist, time 120.0 min. It is filed as functional. In outline:
(§4)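 hCB2 CHO membranes in GTPγS buffer (10 μM GDP, 0.1 nM [35S]GTPγS, pH 7.4) pre-incubated 30 min with antagonist at 300 nM or 1 µM, then agonist or inverse agonist concentration series, 90 min at 30 °C. EC50 and Emax reported with 95% CI; Schild analysis; controls CP55,940 100 nM and AM630 1 μM; ≥3 experiments in triplicate.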

The target in experiment [12] is T1, Cannabinoid receptor 2. Briefly: Competitive antagonist activity at human CB2R expressed in CHO cell membranes assessed as rightward shift of N-cycloheptyl-1,2-dihydro-5-bromo-1-(4-fluoro benzyl)-6-methyl-2-oxo-pyridine-3-carboxamide-induced GTPgammaS binding by measuring fold change in N-cycloheptyl-1,2-dihydro-5-bromo-1-(4-fluoro benzyl)-6-methyl-2-oxo-pyridine-3-carboxamide EC50 at 300 nM preincubated with compound for 30 mins followed by GTPgammaS addition and measured after 90 mins by [35S]GTPgammaS assay. It is filed as functional. Particulars: Membrane, time 120.0 min. In outline:
as §4

Data on 2 molecules can be found in ChEMBL document CHEMBL4706601, “The endocannabinoid system dual-target ligand N-cycloheptyl-1,2-dihydro-5-bromo-1-(4-fluorobenzyl)-6-methyl-2-oxo-pyridine-3-carboxamide improves disease severity in a mouse model of multiple sclerosis” (Eur J Med Chem, 2020).

As a reminder, the inhibition in vivo is the share of the control response that was lost under treatment. Broadly, the pEC50 is the negative decadic logarithm of the EC50, by convention in mol/L. The low end stands for a high EC50, the high end for a low EC50. In general, Emax refers to the size of the effect at its maximum, as opposed to the concentration needed.

pEC50: −log10 of the molar value. Activity calls are given as the source filed them. The rule behind the calls is not given here.

T1 sequence (P34972 whole entry): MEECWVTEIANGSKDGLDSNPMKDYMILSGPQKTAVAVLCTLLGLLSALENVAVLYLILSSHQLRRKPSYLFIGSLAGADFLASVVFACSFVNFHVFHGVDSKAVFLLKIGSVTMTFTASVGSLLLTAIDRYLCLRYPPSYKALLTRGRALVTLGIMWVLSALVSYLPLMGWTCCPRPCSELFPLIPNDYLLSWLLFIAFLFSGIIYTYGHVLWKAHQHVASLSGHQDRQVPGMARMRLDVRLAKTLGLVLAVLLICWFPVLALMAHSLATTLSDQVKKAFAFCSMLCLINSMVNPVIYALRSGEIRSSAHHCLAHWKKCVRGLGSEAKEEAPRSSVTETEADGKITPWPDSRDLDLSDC
Chain of Cannabinoid receptor 1 (P21554 whole entry): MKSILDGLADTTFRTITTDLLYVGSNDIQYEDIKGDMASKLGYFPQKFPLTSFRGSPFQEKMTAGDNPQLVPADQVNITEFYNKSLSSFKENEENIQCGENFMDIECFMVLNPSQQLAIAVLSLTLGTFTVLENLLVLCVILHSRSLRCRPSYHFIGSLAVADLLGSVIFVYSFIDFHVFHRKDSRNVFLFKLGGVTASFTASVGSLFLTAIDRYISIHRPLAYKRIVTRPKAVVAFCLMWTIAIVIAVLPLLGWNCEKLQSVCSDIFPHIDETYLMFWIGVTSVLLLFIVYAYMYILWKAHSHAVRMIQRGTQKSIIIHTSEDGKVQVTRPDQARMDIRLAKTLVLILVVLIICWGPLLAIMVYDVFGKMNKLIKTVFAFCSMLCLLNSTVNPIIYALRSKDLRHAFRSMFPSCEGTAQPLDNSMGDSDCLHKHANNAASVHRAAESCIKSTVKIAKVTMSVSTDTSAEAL

`Cc1c(Br)cc(C(=O)NC2CCCCCC2)c(=O)n1Cc1ccc(F)cc1`: the values for the Activity (in experiment [1]; in experiment [2]; in the experiment on Mus musculus [4]) were 24.6%, 27.8% and “Dose-dependent effect”, respectively. Moreover, the result (in experiment [3]; in the experiment with Mus musculus [5]; in the experiment with Mus musculus [6]; with Mus musculus [8]; in the experiment with Mus musculus [10]) was inactive. Moreover, the inhibition in vivo at 10 mg/kg in the experiment on Mus musculus [7] was 30%. In addition, the Time in the experiment with Mus musculus [9] was 15 min.

The molecule `COc1ccc(-c2cc(C(=O)NC3CCCCCC3)c(=O)n(Cc3ccc(F)cc3)c2C)cc1` had a negative-log EC50 (pEC50) on Cannabinoid receptor 1 of 6.57. Moreover, the maximal effect (Emax) at Cannabinoid receptor 2 [11] came out at 208%. Besides, the fold change (FC) at Cannabinoid receptor 2 [12] is 19.
